Experimental data from different studies.
Compare with care: the assays were run in different laboratories.
CHRM1: Muscarinic acetylcholine receptor M1 (CHRM1, Homo sapiens, UniProt P11229)
CSNK1A1L: Casein kinase I isoform alpha-like (CSNK1A1L, Homo sapiens, UniProt Q8N752)
CDK3: Cyclin-dependent kinase 3 (CDK3, Homo sapiens, UniProt Q00526)

NC/C(=C\F)COc1cccc(Cn2c(=S)[nH]c(=O)c3[nH]cnc32)c1  inhibition (CHRM1; ligand displacement, radioligand; 10 µM): < 50%
C1=C/COCc2cc(ccc2OCCN2CCCC2)Nc2nccc(n2)-c2cccc(c2)COC/1  remaining binding (CSNK1A1L; binding; 0.1 µM): 99%
CCCCC(=O)Nc1ccc(-c2ccc3ncn(CCC)c(=O)c3c2)cn1  remaining binding (CSNK1A1L; binding, competition with immobilised ligand; 0.5 µM): 99%
CNC(=O)COc1cc2cc(Nc3nc(N4CCC(C(=O)N(C)C)CC4)ncc3Cl)cc(OC)c2n(C)c1=O  inhibition (B-cell lymphoma 6 protein (BCL6, Homo sapiens, UniProt P41182); target engagement in cells, BRET; HEK-293T; 1 µM): > 90%
COc1ccc2oc(-c3ccc4nc(N)oc4c3)c/c(=N\c3ccccc3NC(=O)CCN)c2c1  remaining binding (Tyrosine-protein kinase ABL1 (Abl1, Mus musculus, UniProt P00520); binding; 1 µM): 91%
Cc1cc(F)cc2c(CCC(=O)N[C@@H]3C(=O)NC[C@H]3O)c(-c3ccc(F)cc3)[nH]c12  inhibition (CHRM1; cell-free assay; 10 µM): 14%
Cc1cc(O)c(-c2ccc([C@@H](C)CN(C)C)cc2)c2c1[nH]c(=O)c1sccc12  inhibition (Serine/threonine-protein kinase Sgk1 (SGK1, Homo sapiens, UniProt O00141); enzyme activity, inhibitor; 0.1 µM): -3.37%
Cc1cc(S(=O)(=O)N[C@H]2CC[C@H](CN3CCN(c4ccc(C5CCC(=O)NC5=O)cc4F)CC3)CC2)ccc1Nc1ncc(C(F)(F)F)c(N2CCC[C@](C)(O)C2)n1 (some centres unmarked)  remaining binding (CDK3; binding, competition with immobilised ligand; 1 µM): 63%
C#Cc1cc(-c2cc(Nc3nc(N[C@@H](C)c4ccc(F)cn4)ncc3Cl)n[nH]2)ccc1C=O  inhibition (Tyrosine-protein kinase JAK1 (JAK1, Homo sapiens, UniProt P23458); enzyme activity, inhibitor; 0.2 µM): 89.1%
CCN1/C(=C/C(C)=O)Sc2ccc(F)cc21  inhibition (Prostaglandin E2 receptor EP2 subtype (PTGER2, Homo sapiens, UniProt P43116); ligand displacement, radioligand; 10 µM): 4.3%
CNS(=O)(=O)c1ccc(Nc2ncc(C(F)(F)F)c(N3CCC[C@](C)(O)C3)n2)c(C)c1  remaining binding (CDK3; binding, competition with immobilised ligand; 1 µM): 49%
